Experimental data as given in PMC7025391 (The Lancet. Oncology, 2019).
Like-named read-outs stand apart in the source and are kept apart here.

How the values were obtained:
[1] = Pharmacokinetics: steady state Cmax of alpelisib and olaparib; assay type: in vivo, human; conditions: combination; for Effect of the other drug's dosing on Cmax: dose levels 0-3; for Steady state Cmax compared with monotherapy: day 8, 2 hours post dosing
Outline: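 Blood sampled for alpelisib and olaparib levels on cycle 1 day 1 (time 0) and on days 8 and 15 at 0, 1, 2, 4 and 8 h after dosing both agents. Patients took oral alpelisib once daily and olaparib tablets twice daily, continuously on 28-day cycles, at alpelisib 200–300 mg with olaparib 100–200 mg.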

patients = conditions: olaparib monotherapy, SOLO1 study; cited from earlier work
[2] = system: patients with recurrent EOC or BC; assay: Phase 1b 3+3 dose escalation: DLTs, MTD and RP2D; assay type: in vivo, human
Outline: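 Classic 3+3 design with continuous 28-day cycles: oral alpelisib q.d. plus olaparib tablets b.i.d. Levels were 250/100 mg, 250/200 mg, 300/200 mg and 200/200 mg. Escalation followed 0/3 or 1/6 DLTs in cycle 1, graded by CTCAE v4.03. DLTs were prespecified grade ≥3 treatment-related toxicities. Monitoring was weekly in cycles 1–2, then day 1 of each cycle. Six EOC patients were then expanded at the MTD.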

EOC patients = conditions: cited from earlier work
[3] = system: EOCs that are gBRCAwt but HRD positive and platinum resistant; conditions: gBRCAwt but HRD positive and platinum resistant EOC; QUADRA study; cited from earlier work

SMILES	Dose proportionality of drug exposure [1]	Effect of the other drug's dosing on Cmax [1]	Steady state Cmax compared with monotherapy [1]	Fatigue, share of patients (patients) [%]	Nausea, share of patients (patients) [%]	Vomiting, share of patients (patients) [%]	MTD and RP2D, olaparib dose ([2]; orally twice daily (tablet), combined with alpelisib 200 mg once daily) [mg]	Objective response rate expected from monotherapy (EOC patients; BRCAwt, platinum-resistant ovarian carcinomas, no ref given)	ORR as monotherapy (EOC patients; gBRCAwt / BRCAwt platinum resistant patients)	Expected response rate of monotherapy (EOC patients; platinum resistant gBRCAmut EOC) [%]	Expected response rate of monotherapy (EOC patients; platinum resistant gBRCAwt EOC)	Expected response rate of monotherapy (EOC patients; platinum sensitive gBRCAmut EOC) [%]	Expected response rate of monotherapy (EOC patients; platinum sensitive gBRCAwt EOC) [%]	Response to monotherapy [3] [%]	MTD and RP2D, alpelisib dose ([2]; orally once daily, combined with olaparib 200 mg twice daily) [mg]
O=C(c1cc(Cc2n[nH]c(=O)c3ccccc23)ccc1F)N1CCN(C(=O)C2CC2)CC1 [olaparib]	increasing proportionally with increasing dose	unaffected by alpelisib dosing	comparable to values when testing these agents as monotherapy	63	77	40	200	4–5%	~ 5%	28	~ 5%	≥ 60	50	–	–
NC(=O)c1cccc2cn(-c3ccc([C@@H]4CCCNC4)cc3)nc12 [niraparib]	–	–	–	–	–	–	–	–	–	–	–	–	–	10	–
Cc1nc(NC(=O)N2CCC[C@H]2C(N)=O)sc1-c1ccnc(C(C)(C)C(F)(F)F)c1 [alpelisib]	increasing proportionally with increasing dose	unaffected by olaparib dosing	comparable to values when testing these agents as monotherapy	–	–	–	–	–	–	–	–	–	–	–	200
